# Values joined by “and” are separate entries in the source; they are usually repeats but may differ in a detail not shown here. Equal values may be shown once. Read-outs that look alike come from different tables or passages of the source. Marks after values point to notes of the source that are not given here.
# Tests used:
# [1] = Protonation constants by potentiometric titration in H2O/DMSO; assay type: physicochemical; details: for pKa: H2O/DMSO (v/v 30:70) solution
# In short: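 Ligand (10−4–10−5 M, from DMSO solutions) titrated in H2O/DMSO 30:70 v/v at I = 0.1 (KCl), 25 °C, under argon. Automated titration with carbonate-free KOH standardised against potassium hydrogen phthalate. Read on a glass electrode with Ag/AgCl reference; 120–150 points per titration; pKw 17.16. Constants from nonlinear least-squares refinement of the potentiometric data.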
# [2] = test system: human hepatocarcinoma HepaRG cells; assay: Extracellular LDH leakage; assay type: cell-based; details: 72 h; for % LDH/control with Fe^III 20 μM / % LDH/control without Fe^III: cell supernatant
# HUVEC [3] = assay: BrdU assay, HUVEC survival; assay type: cell-based, human; details: 48 h; for effect on HUVEC survival: 10^−8 to 10^−5 M
# In short: (§1)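 Survival version of the BrdU kit assay. HUVEC (2 × 10^4/well) in 1 % FBS; MDA-MB-231 (1.5 × 10^4/well) in 0 % FBS; triplicate wells. After 24 h serum-free phenol-red-free synchronisation, cells exposed 48 h to test compound at 10−8–10−5 M. BrdU (0.01 mM final) added, re-incubated 2–24 h, OD at 450 and 595 nm. Normalised to untreated controls after background subtraction.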
# HUVEC [4] = assay: Wound-healing assay, HUVEC migration; assay type: cell-based, human; details: 16 h; for effect on HUVEC migration versus control: 10^−6 to 10^−5 M
# In short: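 HUVECs (4 × 10^5/well) plated on 0.2 % gelatin; wound made after 24 h on the confluent layer. Cells then treated 16 h with test compound (10−5 to 10−6 M) in phenol-red-free M199 with 10 % FBS and photographed at 16 h. Genistein 30 μg mL−1 and EGF 50 ng mL−1 as references. At least three experiments; mean ± SEM; ANOVA/Student's test.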
# [5] = log D determination by micro-HPLC; assay type: physicochemical; details: for log D: pH 7, n-octanol/phosphate buffer, HPLC
# HUVEC [6] = assay: BrdU assay, HUVEC proliferation; assay type: cell-based, human; details: 48 h; for effect on HUVEC proliferation: 10^−8 to 10^−5 M
# In short: (§2)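 HUVECs grown on 0.2 % gelatin in M199 with 20 % FBS and ECGS, passages 2–5. HUVEC seeded at 2 × 10^4 and MDA-MB-231 at 1.5 × 10^4 cells/well, in triplicate. Next day, G1-synchronised 24 h in serum-free phenol-red-free medium. Test compound (10−8–10−5 M) given in 10 % FBS for 48 h. BrdU (0.01 mM final) added for 2–24 h; OD read at 450/595 nm. Values background-subtracted and normalised to untreated controls.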
# HUVEC [7] = assay: Matrigel assay, HUVEC capillary-tube formation; assay type: cell-based, human; details: 16 h; for effect on HUVEC capillary tube formation versus control: 10^−6 to 10^−5 M
# In short: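 Forty thousand HUVECs seeded on Matrigel in M199 with 10 % FBS containing test compound (10−5 to 10−6 M) and incubated 16 h. Capillary network length quantified by image analysis of micrographs. Untreated cells as control; genistein 30 μg mL−1 (inhibitor) and EGF 50 ng mL−1 (activator) as references. At least three separate experiments; mean ± SEM; ANOVA and Student's test.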
# [8] = assay type: physicochemical; details: I = 0.1 M (KCl), T = 298 K, H2O/DMSO v/v 30:70; for Log β 1 1–3 (stability constant of Fe^III complex): 5a value by potentiometric and spectrophotometric titrations; for Log β 1 1–2 (stability constant of Fe^III complex): potentiometric and spectrophotometric titrations
# In short: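 Performed in H2O/DMSO 30:70 v/v […], I = 0.1 (KCl), 25 °C under argon. Ligand at 10−4–10−5 M with EDTA-standardised FeCl3 at metal:ligand ratios 1:3, 1:2 and 1:1. Potentiometric and spectrophotometric titrations covered pH 1–13. For spectrophotometry, acidified FeIII–ligand solutions were titrated with KOH to pH 6.5, recording UV-visible spectra after each addition at 25.0 °C. pKw 17.16.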
# MDA-MB-231 cells [9] = assay: BrdU assay, MDA-MB-231 cell survival; assay type: cell-based; details: 48 h; for effect on MDA-MB-231 cell survival: 10^−8 to 10^−5 M
# In short: as §1
# MDA-MB-231 cells [10] = assay: BrdU assay, MDA-MB-231 cell proliferation; assay type: cell-based; details: 48 h; for effect on MDA-MB-231 cell proliferation: 10^−8 to 10^−5 M
# In short: as §2
# [11] = test system: human hepatocarcinoma HepaRG cells; assay: SDH activity; assay type: cell-based
# [12] = reported value; cited from earlier work
# [13] = reported in the literature; cited from earlier work
# [14] = I = 0.1 M (KCl), T = 298 K, H2O/DMSO v/v 30:70
# [15] = read-out: SDH, IC50 without Fe^III, HepaRG cells, 72 h treatment, MTT assay
Compound,% LDH/control with Fe^III 20 μM ([2]; compound 10 μM) [%],% LDH/control without Fe^III ([2]; compound 10 μM),% LDH/control with Fe^III 20 μM ([2]; compound 100 μM) [%],% LDH/control without Fe^III ([2]; compound 100 μM) [%],membrane diffusion / presence in intracellular medium after cell lysis (HepaRG cells),log D [5],"Log β 0 1–1 (overall protonation constant) [1, 14]","Log β 0 1–2 (overall protonation constant) [1, 14]","Log β 0 1–3 (overall protonation constant) [1, 14]","pKa1 [1, 14]","pKa2 [1, 14]","pKa3 [1, 14]",Log β 1 2–6 (stability constant of Fe^III complex) [8],Log β 1 1–3 (stability constant of Fe^III complex) [8],"IC50 [11, 15] [µM]",effect on HUVEC survival (HUVEC [3]),effect on HUVEC migration versus control (HUVEC [4]),effect on HUVEC proliferation (HUVEC [6]),effect on HUVEC capillary tube formation versus control (HUVEC [7]),Log β 1 1–2 (stability constant of Fe^III complex) [8],also measured
"Oc1c2cccc1Cc1cccc(c1O)Cc1cccc(c1O)Cc1cccc(c1O)C2 [compound 6, calix[4]arene]",–,–,–,–,–,–,–,–,–,–,–,–,–,–,–,–,–,–,–,–,pKa (easily deprotonated site of the calix[4]arene core) ([1]; acid–base properties in solution): 4.6
"O=C(CCOCCOc1c2cccc1Cc1cccc(c1O)Cc1cccc(c1O)Cc1cccc(c1O)C2)Nc1ccc(-n2nc(-c3ccccc3O)nc2-c2ccccc2O)cc1 [5a, 25-{1-[2-(2-{4-[3,5-Bis-(2-hydroxyphenyl)-1,2,4-triazol-1-yl]phenyl}carbamoylethoxy)ethoxy]}-26,27,28-trihydroxycalix[4]arene]",67 ±6,105% and 105 ±11%,187 ±5,200 ±15,found in the intracellular medium,4.59 (±0.06),−6.67(2),−17.12(2),−29.63(2),6.67,10.45,12.51,−19.23(8),−1.74(1) ^[c],6 ± 1,–,–,–,–,–,"concentrations inducing a cytotoxic effect (membrane damage, LDH leakage) ([2]; deduced from dose–effect curves): higher than 10 μM; decrease of HUVEC survival versus control (HUVEC [3]; 10^−5 M): 65%; decrease of HUVEC survival versus control (HUVEC [3]; 10^−6 M): 56%; decrease of HUVEC survival versus control (HUVEC [3]; 10^−7 M): 28%; reduction of HUVEC migration versus control (HUVEC [4]; 10^−5 M): 59%; reduction of HUVEC migration versus control (HUVEC [4]; 10^−6 M): 51%; reduction of HUVEC proliferation versus control (HUVEC [6]; 10^−5 M): 74%; reduction of HUVEC proliferation versus control (HUVEC [6]; 10^−6 M): 51%; reduction of HUVEC proliferation versus control (HUVEC [6]; 10^−7 M): 46%; decrease of HUVEC ability to form capillary tubes versus control (HUVEC [7]; 10^−5 M): 48%; decrease of HUVEC ability to form capillary tubes versus control (HUVEC [7]; 10^−6 M): 42%; decrease of MDA-MB-231 survival versus control (MDA-MB-231 cells [9]; 10^−5 M): 58%; decrease of MDA-MB-231 survival versus control (MDA-MB-231 cells [9]; 10^−6 M): 51%; decrease of MDA-MB-231 cell proliferation versus control (MDA-MB-231 cells [10]; 10^−5 M): 73%; decrease of MDA-MB-231 cell proliferation versus control (MDA-MB-231 cells [10]; 10^−6 M): 62%; decrease of MDA-MB-231 cell proliferation versus control (MDA-MB-231 cells [10]; 10^−7 M): 33%; concentrations at which the compound is cytostatic ([11]; HepaRG cells, 72 h, deduced from dose–effect curves): lower than 10 μM; SDH value relative to the control ([11]; compound 10 μM, HepaRG cells, 72 h): 6%"
"O=C(O)c1ccc(-n2nc(-c3ccccc3O)nc2-c2ccccc2O)cc1 [ICL670, deferasirox, reference compound]",80 ±5,87 ±7%,88 ±1,101 ±13,–,–,−5.56(5),−16.55(7),−29.53(7),–,–,–,−20.35(8),−6.48(9),–,did not show any effect,did not show any effect,did not show any effect,did not show any effect,−1.06(9) ^[c],"log D [12]: −0.1; pKa ([1]; pKa1, I = 0.1 M (KCl), T = 298 K, H2O/DMSO v/v 30:70): 5.56; pKa ([1]; pKa2, I = 0.1 M (KCl), T = 298 K, H2O/DMSO v/v 30:70): 11; pKa ([1]; pKa3, I = 0.1 M (KCl), T = 298 K, H2O/DMSO v/v 30:70): 13; pFe [13]: 23.5; Log β 1 2–5 (stability constant of Fe^III complex) [8]: −13.72(9); effect on MDA-MB-231 cell survival (MDA-MB-231 cells [9]): did not show any effect; effect on MDA-MB-231 cell proliferation (MDA-MB-231 cells [10]): did not show any effect; IC50 ([11]; Homo sapiens, HepaRG, 72 h, read-out: SDH, IC50 with Fe^III 20 μM): 61 ± 7 µM; IC50 ([11]; Homo sapiens, HepaRG, 72 h, read-out: SDH, IC50 without Fe^III): 11 ± 4 µM"
"O=C(CCOCCOc1c2cccc1Cc1cccc(c1O)Cc1cccc(c1OCCOCCC(=O)Nc1ccc(-n3nc(-c4ccccc4O)nc3-c3ccccc3O)cc1)Cc1cccc(c1O)C2)Nc1ccc(-n2nc(-c3ccccc3O)nc2-c2ccccc2O)cc1 [5b, 25,27-Bis-{1-[2-(2-{4-[3,5-bis(2-hydroxyphenyl)-1,2,4-triazol-1-yl]-phenyl}carbamoylethoxy)ethoxy]}-26,28-dihydroxycalix[4]arene]",91 ±11,76 ±4%,69 ±6,103 ±2,found in the intracellular medium,3.49 (±0.05),−9.88(3),−21.11(3),−33.21(3),9.88,11.23,12.10,–,−5.08(6),90 ± 7,did not show any effect,did not show any effect,did not show any effect,did not show any effect,−2.35(8) ^[c],"reduction of the lipophilicity in comparison with 5a ([5]; from log D at pH 7): about 12 fold; Log β 0 1–4 (overall protonation constant) [1, 14]: −46.38(6); Log β 0 1–5 (overall protonation constant) [1, 14]: −59.85(4); pKa4 [1, 14]: 13.17; pKa5 [1, 14]: 13.47; effect on MDA-MB-231 cell survival (MDA-MB-231 cells [9]): did not show any effect; effect on MDA-MB-231 cell proliferation (MDA-MB-231 cells [10]): did not show any effect"
